Shown are actives, neighbours in structure and some others; about 2.1% of the full set was active somewhere.
MEX-5 binding: C. elegans MEX-5 TCR-2 RNA binding activity | Q9XUB2 | MEX-5/FITC-TCR2 RNA binding, fluorescence polarization; active compounds read low | activity score (negative = inhibition of binding), % at 10 µM | 0.38% of 300,000 active | AID 1832;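 active means inhibition past about -25% in most replicates, and total fluorescence under double the plate's negative control median, limit read from the data; inconclusive means replicates evenly split on the limit, or fluorescence at least double controls; inactive means too little inhibition in most replicates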;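 further: 0% = DMSO and -100% = 5 µM competing unlabeled TCR2 RNA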
Runt-CBFb FRET: inhibitors of human RUNX1 Runt domain binding to CBFb | Q01196+Q13951 | Cerulean-Runt/Venus-CBFb FRET ratio 530/480, 1 h | inhibition, % at 20 µM | 0.46% of 220,000 active | AID 1496;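 active means inhibition over about 50% at 20 µM in the single-dose screen, limit read from the data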;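 further: 0% = DMSO wells and 100% = excess unlabeled CBFb competitor control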
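Measured by: fluorescence energy transfer, 422 nm excitation, 530/480 nm emission; test system: Cerulean-tagged RUNX1 Runt domain (FRET donor) fusion protein; buffer or medium: Tris pH 7.5 buffer with BSA; compound: one dose, 20 µM compound, 1% DMSO; times: two 1 h room-temperature incubations shielded from light; benchmarks: unlabeled CBFb 5 µM, positive control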
RanGTP-Imp inh: disruptors of Ran-importin-beta complex formation – biochemical, FRET, CFP-Ran, YFP-importin-beta, homogeneous, primary screen | 1.1% of 300,000 active | inhibition, % (test concentration not listed) | cell-free CFP-Ran/YFP-importin-beta FRET ratio;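 active means more than half of the replicate wells show a fall in the fluorescence ratio signal beyond about 16%, limit read from the data, passing the limit was not always enough; inconclusive means exactly half of the replicate wells pass the set limit; inactive means fewer than half of replicates pass the limit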;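 further: 0% = DMSO wells and 100% = Ran loaded with GDP instead of GTP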
Runt-SMMHC FRET: inhibitors of human RUNX1 Runt domain binding to CBFb-SMMHC | Q01196+Q13951 | Cerulean-Runt/Venus-CBFb-SMMHC FRET ratio 530/480, 1 h | inhibition, % at 20 µM | 0.74% of 220,000 active | AID 1434;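 active means mean inhibition across duplicate retests at 20 µM reaching about 50%, limit read from the data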;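 further: 0% = DMSO wells and 100% = wells with excess untagged CBFb-SMMHC; inhibitors lower the FRET ratio by blocking Runt binding to CBFb-SMMHC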
KLK7 zymogen act: activators of human kallikrein-7 zymogen; purified proKLK7, EDANS-DABCYL substrate fluorescence; 100% is mature enzyme control, 0% vehicle; activation, % at 7 µM; 0.9% of 370,000 active; AID 652039;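 active means activation above the mean of all tested compounds plus 3 SD, computed per campaign excluding outliers beyond control limits, cut at about 13% in these data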
Target sequence (P49862 whole entry, looked up): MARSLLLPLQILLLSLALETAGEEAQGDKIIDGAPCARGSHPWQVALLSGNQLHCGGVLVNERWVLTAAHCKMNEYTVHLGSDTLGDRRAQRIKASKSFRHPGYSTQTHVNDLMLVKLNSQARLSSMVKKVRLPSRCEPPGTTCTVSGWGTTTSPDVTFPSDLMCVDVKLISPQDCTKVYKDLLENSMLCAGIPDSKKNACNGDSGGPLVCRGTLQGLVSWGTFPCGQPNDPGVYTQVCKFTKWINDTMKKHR
The depositor's hits bear a star; ? = inconclusive; . = not tested or not shown.

SMILES	MEX-5 binding	Runt-CBFb FRET	RanGTP-Imp inh	Runt-SMMHC FRET	KLK7 zymogen act
Cc1ccc(-n2c(COc3ccccc3)nnc2SCC(=O)Nc2ccccc2-c2ccccc2)cc1	.	.	.	.	1
Cc1ccc2nc3c(cc2c1)c(C)nn3-c1ccccc1	0	.	61*	.	-2
N#C/C(=C(/O)COC(=O)CCc1ccc(S(=O)(=O)N2CCOCC2)cc1)c1nc2ccccc2[nH]1	-2	13	29*	49	-1
OCCCNc1nc(-c2ccc(Cl)cc2)nc2ccccc12	0	.	4	.	0
O=C(COc1ccc(S(=O)(=O)N2CCOCC2)cc1)Nc1ccccc1C(F)(F)F	0	2	27*	2	1
C[C@@H]1O[C@@H](OC2C(O)C(OCCc3ccc(O)c(O)c3)OC(CO)C2OC(=O)/C=C/c2ccc(O)c(O)c2)[C@H](O)[C@H](O)[C@H]1O (some centres not stated)	-46*	.	2	.	.
CN(C)c1ccc(-c2ccc3c(=O)c4ccccc4n(C)c3c2)cn1	-2	.	19*	.	-2
O=C(CN1CCN(c2nc(-c3ccccc3)cs2)CC1)Nc1ccc(Cl)cc1	.	.	.	.	0
COc1ccc(-c2cc(C(=O)NCCN3CCOCC3)c3ccccc3n2)cc1OC	0	.	2	.	-1
CCN(CC)c1ccc2ccc(=O)oc2c1	0	39	95*	92*	11
Nc1cnccc1C(=O)O	-30*	0	0	-15	6
COc1cccc(-n2c(C)cc(/C=C3\C(=N)N4N=C(CC(=O)N5CCOCC5)SC4=NC3=O)c2C)c1	-11	.	16*	.	2
N#C/C(=C\c1ccc(-c2ccc(C(=O)O)cc2)o1)C(=O)NCC1CCCO1 (configuration not stated)	-4	14	30*	29	.
Cc1ccccc1S(=O)(=O)c1cc(C#N)c(=O)[nH]c1N	1	87*	6	134*	0
CCN1CCc2c(C#N)c(N3CCOCC3)nc(NCc3ccccc3)c2C1	-1	40	28*	58*	0
N#Cc1c(N)n(C2CCCCC2)c2nc3ccccc3nc12	-3	78*	43*	58*	-52
O=C(NCCc1ccccn1)c1ccc2nc(Cc3ccccc3F)oc2c1	1	.	0	.	-1
COCCNC(=O)Nc1ccc2nc(-c3cccs3)c(-c3cccs3)nc2c1	-2	15	120*	81*	-17
O=c1cc(-c2ccc(O)c(O)c2)oc2cc(O)cc(O)c12	-33*	10	-7	-80	0
COc1cc2c(cc1OC)CN(C(=O)CSc1nc(C)cc(C)c1C#N)CC2	-4	2	6	-5	7
O=C1C(Cl)=C(NC(=O)c2ccccc2)C(=O)C(Cl)=C1NC(=O)c1ccccc1	-86*	.	-5	.	0
Cc1ccc(C)c2nc3sc(C(=O)N4CCOCC4)c(N)c3cc12	-8	22	?	37	3
N#Cc1c(C(F)(F)F)cc(-c2ccccc2)[nH]c1=O	2	2	0	10	25*
CCOC(=O)[C@]12CCCC=C1N(Cc1ccco1)C(=O)[C@H](CC(=O)N1CCN(C(=O)c3ccco3)CC1)C2	.	.	.	.	0
CC(=O)N(C)c1nnc(-c2cnccn2)s1	-1	0	3	-2	2
SMILES	MEX-5 binding	Runt-CBFb FRET	RanGTP-Imp inh	Runt-SMMHC FRET	KLK7 zymogen act
CCNC(=O)/C(C#N)=C/c1c(N2CCN(C)CC2)nc2c(C)cccn2c1=O	1	.	-56	.	0
CCN(CC)CCNC(=O)CNC(=O)c1nn(-c2ccc(OC)c(OC)c2)c(=O)c2ccccc12	-1	.	6	.	0
CCOc1cc(C2C(C#N)=C(N)OC(C)=C2C(C)=O)c(Br)c(Br)c1OC(C)C (configuration not stated)	-5	-4	-4	-5	.
CCOc1ccccc1CN1CCN(CCCn2cccn2)CC1CCO (configuration not stated)	-1	.	1	.	0
CCCCCOc1ccc(C2NC(=O)NC2=O)cc1 (configuration not stated)	4	2	3	4	-1
CC(=O)Nc1ccc(NC(=O)C(C)OC(=O)/C(C#N)=C/c2ccc(N(C)C)cc2)cc1 (configuration not stated)	-26*	.	-45	.	0

Compound activity (PubChem)
